Assay outcomes deposited in PubChem by Johns Hopkins Ion Channel Center.
In the library only some 3.5% were active in any assay of this set; here they are far more common.
RGS4 pot: RGS4 potentiators or activators, primary screen, cell-based, HEK293 M3R inducible RGS4, calcium flux; 0.92% of 310,000 active; carbachol calcium flux Fluo4; active compounds read low; B-score at 10 µM; AID 463111, 2010;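 active = B-score of the integrated calcium signal more than 4 SD below the library mean, with starting fluorescence not abnormally high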;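 also: negative B-score means reduced calcium response which marks RGS4 activation or potentiation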
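System – HEK293 FlpIn-TREx cells, stable M3R, doxycycline-inducible RGS4 · Reagent – ECmax carbachol challenge · Times – compound preincubation 20 min at room temperature before agonist · Technique – Fluo4 fluorescence kinetic imaging of calcium · Measure – B score of integrated Fluo4 ratio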
MrgX1 agonist: agonists of human MrgX1 receptor, primary screen, HEK293 cells, Fluo-4 calcium flux; Mas-related G-protein coupled receptor member X1 (Homo sapiens), Q96LB2; Fluo-4 calcium fluorescence, agonist mode; active compounds read high; B-score at 10 µM; 0.44% of 310,000 active; AID 588627, 2011;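 active = calcium response B-score plate-corrected fluorescence ratio at least 3 library SD, with starting fluorescence B-score inside 5 SD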
Target sequence (Q96LB2 whole entry, looked up): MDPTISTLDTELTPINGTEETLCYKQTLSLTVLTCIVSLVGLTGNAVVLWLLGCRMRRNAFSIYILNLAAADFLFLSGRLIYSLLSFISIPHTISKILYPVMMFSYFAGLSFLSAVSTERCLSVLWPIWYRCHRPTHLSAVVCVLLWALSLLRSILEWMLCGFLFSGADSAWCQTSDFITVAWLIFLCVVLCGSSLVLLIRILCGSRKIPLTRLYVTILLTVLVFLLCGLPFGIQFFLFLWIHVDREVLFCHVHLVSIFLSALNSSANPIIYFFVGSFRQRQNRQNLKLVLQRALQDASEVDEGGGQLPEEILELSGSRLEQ
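System: HEK293 cells stably expressing human MrgX1 receptor; Dosing: test compound in the initial addition of three; Schedule: overnight plating, then 30 min 37 °C plus 30 min room-temperature dye loading; Detection: kinetic calcium dye fluorescence, Fluo-4 NW; Controls: per-plate positive and negative controls for Z′ factor.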
MrgX1 allo act: positive allosteric modulators of MrgX1, primary screen, HEK293 cells, Fluo-4 calcium flux. Mas-related G-protein coupled receptor member X1 (Homo sapiens), Q96LB2. AID 588675, 2011. 0.63% of 310,000 active. FDSS; active compounds read high. B-score at 10 µM;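 active = plate-corrected calcium response at least 3 library SD above typical, normal starting fluorescence, not activating the receptor alone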;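 also: compound read alongside a low EC10 to EC30 dose of BAM8-22 agonist; peak minus trough fluorescence over baseline measured at the second addition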
RGS4 inh: RGS4 inhibitors, primary screen, cell-based, HEK293 M3R inducible RGS4, calcium flux; Fluo-4 calcium flux; active compounds read high; triggered by carbachol at its EC20; B-score at 10 µM; 0.45% of 310,000 active;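 active = B-score, a plate-corrected calcium signal, over three deviations above library mean, with baseline fluorescence within five deviations of library mean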;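 also: RGS4 expression induced by doxycycline in cells with stable M3 receptor; B-score is computed from the integrated fluorescence ratio over baseline after carbachol; higher B-score means a larger calcium signal and so more RGS4 inhibition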
Target sequence (P49798 whole entry, looked up): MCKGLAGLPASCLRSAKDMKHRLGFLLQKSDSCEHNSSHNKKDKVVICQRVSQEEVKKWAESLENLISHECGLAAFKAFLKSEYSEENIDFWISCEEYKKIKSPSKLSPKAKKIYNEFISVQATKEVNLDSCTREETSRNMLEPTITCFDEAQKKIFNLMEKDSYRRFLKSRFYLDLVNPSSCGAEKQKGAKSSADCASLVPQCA
MrgX1 antag: antagonists of human MrgX1 receptor, primary screen, HEK293 cells, Fluo-4 calcium flux. Mas-related G-protein coupled receptor member X1 (Homo sapiens), Q96LB2. BAM8-22 antagonism; active compounds read low. B-score at 10 µM. 1.3% of 310,000 active. AID 588676, 2011;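 active = calcium-response B-score plate-corrected more than 3 library SD below zero, starting fluorescence within 5 deviations, no agonist response on first addition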;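 also: peak minus trough fluorescence over baseline after final BAM8-22 challenge near maximal dose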
RGS4 inh valid: enhanced carbachol calcium response, M3R/RGS4 cells, RGS4 inhibitor project, cell-based, validation screen, HEK293 M3R/RGS4, calcium flux | 65% of 1,700 active | AID 492999, 2010 | shares compounds with RGS4 inh | carbachol calcium Fluo-4 fluorescence; carbachol added at its EC20; 0 = buffer wells, 100 = carbachol control | calcium response, % at 10 µM;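 active = duplicate-averaged calcium response above the buffer-only control mean plus 5 SD of those controls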;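 also: integrated fluorescence ratio F max minus min over baseline F0; higher response in RGS4-induced cells means RGS4 inhibition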
RGS4 uninduced: carbachol calcium response in non-induced M3R cells, confirmation, counter-screen for RGS4 inhibitor project, cell-based, HEK293 M3R. shares compounds with RGS4 inh. carbachol calcium Fluo-4; submaximal (EC20) carbachol stimulus; buffer wells 0%, carbachol control wells 100%. activity (percent), % at 10 µM. 20% of 1,900 active; call rule not given here;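 also: RGS4 induction absent so cells express M3R without RGS4; higher means more calcium signal and flags a non-specific hit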
M3R basal Ca ctr: signal in non-induced cells without carbachol, RGS4 inhibitor counter-screen; calcium response (agonist-mode artifact), % at 10 µM; HEK293 M3R/RGS4 non-induced, Fluo-4 calcium, no carbachol; normalised: buffer wells 0%, carbachol wells 100%; 22% of 1,900 active; shares compounds with RGS4 inh;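 active = duplicate-averaged calcium rise in uninduced cells above buffer wells' mean plus 5 SD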
Numbers without * were called inactive; i = inactive; . = not tested or not shown.

SMILES | RGS4 pot | MrgX1 agonist | MrgX1 allo act | RGS4 inh | MrgX1 antag | RGS4 inh valid | RGS4 uninduced | M3R basal Ca ctr
O=c1[nH]c(NCCCO)nc2c1C1(CCCC1)Cc1ccccc1-2 | i | i | i | 7.28* | i | 31.0%* | i | 29.5%*
Cc1ccc(C=Nc2ccc(N(C)C)cc2)o1 | i | i | i | 5.31* | i | 10.5%* | i | i
COc1ccccc1CNC(=O)COC(=O)c1c(C)nn(-c2ccccc2)c1Cl | i | i | i | 17.8* | i | i | i | i
O=C(CCN1C(=O)/C(=C\c2cccs2)SC1=S)Nc1ccc(C(=O)O)cc1 | i | i | i | i | i | . | . | .
COc1ccc(CNC(=O)CSc2ncn[nH]2)cc1OC | i | i | i | i | i | . | . | .
COc1cc(OC)c(C(=O)OCC(=O)N(Cc2ccccc2)C(C)(C)C)cc1OC | i | i | i | i | i | . | . | .
COc1cnc(-c2ccccn2)nc1Oc1ccc(Cl)c2ccccc12 | i | i | i | 10.4* | i | 16.5%* | i | i
O=c1[nH]c(NNC(=S)NC2CCCCC2)nc2c1C1(CCCC1)Cc1ccccc1-2 | i | i | i | 12.1* | i | 7.5%* | i | i
O=C/C=C/c1c(-c2ccccc2)cc2oc3ccccc3cc1-2 | i | 35* | i | 24.2* | i | 15.5%* | i | i
CCOCCCNC(=S)N(CCO)Cc1cc2cc3c(cc2[nH]c1=O)OCCO3 | i | i | i | i | i | i | i | i
COc1cccc(/C=N/NC(=O)CSc2ccccc2C)c1O | i | i | i | 5.94* | i | 64.5%* | i | i
Cc1ccc(S(=O)(=O)CC(=O)c2ccc3c(c2)OCCO3)cc1 | i | i | i | i | i | . | . | .
Cc1cccc(N=N/C(=C\O)C(=O)c2ccc(Br)cc2)c1 | i | i | i | 5.27* | i | 26.0%* | i | i
COCCNC(=O)c1ccccc1NC(=O)CCSc1ccccc1 | i | i | i | i | i | . | . | .
CCc1cccc(NS(=O)(=O)c2c(C)nc3scc(C)n3c2=O)c1 | i | i | i | i | i | . | . | .
O=C(O)C1CN(C(=O)c2cccc(Br)c2)C1 | i | i | i | i | i | . | . | .
COc1ccc(/C=C2/SC(=S)N(Cc3ccccc3)C2=O)cc1O | i | i | i | 4.97* | i | 24.0%* | i | 20.0%*
CC(=O)/C=C1/C(=O)Nc2ccccc21 | i | i | i | 18.3* | i | 33.5%* | 43.5%* | 26.5%*
CCOC(=O)c1cc(C)nc(Sc2ccc(C)cc2)c1C#N | i | i | i | i | i | . | . | .
Cc1cc(C)cc(OC(C)C(=O)Nc2ccccc2C(=O)NCc2cccnc2)c1 (stereo not given) | i | i | i | i | i | . | . | .
C=CCn1c(O)c(C2=c3ccccc3=NC2=O)c2ccccc21 | i | i | i | 5.63* | i | 12.0%* | 33.0%* | 22.5%*
O=C(/C=C/c1cccc(O)c1)c1cccnc1 | i | i | i | 5.76* | i | 8.5%* | i | 10.5%*
COc1ccccc1CN=C1NC(=O)C(CC(=O)Nc2ccc(OC)c(OC)c2)S1 (stereo not given) | i | i | i | 5.64* | i | 8.5%* | i | i
COc1ccc(C(=O)/C=C/c2ccc(O)cc2)c(O)c1CC=C(C)C | i | i | i | 6.36* | i | 19.0%* | i | i
CN(CCc1ccccn1)C(=O)CCC1CCCN(C(=O)c2ccsc2)C1 (stereo not given) | i | i | i | i | i | . | . | .
SMILES | RGS4 pot | MrgX1 agonist | MrgX1 allo act | RGS4 inh | MrgX1 antag | RGS4 inh valid | RGS4 uninduced | M3R basal Ca ctr
CCN(CC)C(=O)CSc1nnc(COc2ccccc2)n1N | i | i | i | i | i | . | . | .
COc1cc(C(=S)N2CCOCC2)ccc1OC(=O)c1cc(OC)c(OC)c(OC)c1 | i | i | i | i | i | . | . | .
Cc1cc2cc(C(c3nnnn3C(C)(C)C)N(Cc3ccco3)CC3CCCO3)c(=O)[nH]c2cc1C (stereo not given) | i | i | i | 5.38* | i | 18.5%* | i | i
COc1ccc(/C=N/n2cc(-c3ccc(OC)cc3)nc2N)cc1 | i | i | i | 37.4* | i | 24.0%* | i | i
N=C(N)N1CCN(Cc2ccccc2)CC1 | i | i | i | i | i | . | . | .
O=C(O)CCCN1C(=O)/C(=C\C(Cl)=C\c2ccccc2)SC1=S | i | i | i | 14.8* | i | 44.5%* | i | i
CCOC(=O)C1CCN(C(=O)C2CCN(c3nnc(-n4cccc4)s3)CC2)CC1 | i | i | i | i | i | . | . | .
CCS(=O)(=O)c1ccc2oc(Nc3cccc(OC)c3)nc2c1 | i | i | i | i | i | . | . | .
O=C1/C(=C/c2ccc([N+](=O)[O-])cc2)C=C(c2ccccc2)N1c1ccccc1 | i | i | i | i | i | i | i | i
CNC(=O)c1nnsc1S(=O)c1ccc(Cl)cc1 (stereo not given) | i | . | . | 7.3* | . | 29.5%* | i | 13.5%*
CCOC(=O)C1CCN(C(=O)C2CCC(=O)N(CC3CCCCC3)C2)CC1 (stereo not given) | i | i | i | i | i | . | . | .
